Results from ChEMBL document CHEMBL4699450, “Nonclassical Phenyl Bioisosteres as Effective Replacements in a Series of Novel Open-Source Antimalarials” (J Med Chem, 2020).
≈ marks a conversion by molar mass, not a printed value. Calls of active or inactive are those of the source. The calls are words filed in the database; no cut-off is given here.

Key:
Plasmodium falciparum = experiment: Antiplasmodial activity against Plasmodium falciparum 3D7 by SYBR green-I fluorescence dye based fluorescence assay; assay type: functional, organism-based
Summary of the method: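 P. falciparum 3D7 grown in human red cells (1.25% or 5% suspension) in RPMI 1640 with 0.5% Albumax II, 12 mM bicarbonate, 0.2 mM hypoxanthine, pH 7.3, gentamicin, 37 °C, 1% O2/3% CO2. Ten-point dose-response, 1-in-3 dilutions; SYBR Green I DNA fluorescence (ex 485/em 528 nm); mefloquine control; percent inhibition vs high/no-inhibition controls; four-parameter fit; IC50 from ≥3 independent experiments.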

[1] = Kinetic solubility in pH 6.5 phosphate buffer after 30 mins by nephelometry; assay type: physicochemical; conditions: read-out: Kinetic_solubility
Summary of the method: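 DMSO stock spiked into pH 6.5 phosphate buffer at 7 concentrations, final DMSO 1%; after 30 min precipitation read by nephelometry to give a solubility range.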

[2] = Half life in human liver microsomes at 1 uM in presence of NADPH-regenerating system; assay type: ADME, Microsome
[3] = Half life in mouse liver microsomes at 1 uM in presence of NADPH-regenerating system; assay type: ADME, Microsome
[4] = Distribution coefficient, logD of compound at pH 7.4 by HPLC analysis; assay type: physicochemical; conditions: octanol/water
Summary of the method: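 LogD at pH 7.4 estimated by gradient HPLC, correlating retention (mean of 2 injections) against standards of known partition coefficient.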

[5] = target: Voltage-gated inwardly rectifying potassium channel KCNH2 (Homo sapiens, UniProt Q12809); experiment: Inhibition of human ERG
Sequence of Voltage-gated inwardly rectifying potassium channel KCNH2 (Q12809 whole entry): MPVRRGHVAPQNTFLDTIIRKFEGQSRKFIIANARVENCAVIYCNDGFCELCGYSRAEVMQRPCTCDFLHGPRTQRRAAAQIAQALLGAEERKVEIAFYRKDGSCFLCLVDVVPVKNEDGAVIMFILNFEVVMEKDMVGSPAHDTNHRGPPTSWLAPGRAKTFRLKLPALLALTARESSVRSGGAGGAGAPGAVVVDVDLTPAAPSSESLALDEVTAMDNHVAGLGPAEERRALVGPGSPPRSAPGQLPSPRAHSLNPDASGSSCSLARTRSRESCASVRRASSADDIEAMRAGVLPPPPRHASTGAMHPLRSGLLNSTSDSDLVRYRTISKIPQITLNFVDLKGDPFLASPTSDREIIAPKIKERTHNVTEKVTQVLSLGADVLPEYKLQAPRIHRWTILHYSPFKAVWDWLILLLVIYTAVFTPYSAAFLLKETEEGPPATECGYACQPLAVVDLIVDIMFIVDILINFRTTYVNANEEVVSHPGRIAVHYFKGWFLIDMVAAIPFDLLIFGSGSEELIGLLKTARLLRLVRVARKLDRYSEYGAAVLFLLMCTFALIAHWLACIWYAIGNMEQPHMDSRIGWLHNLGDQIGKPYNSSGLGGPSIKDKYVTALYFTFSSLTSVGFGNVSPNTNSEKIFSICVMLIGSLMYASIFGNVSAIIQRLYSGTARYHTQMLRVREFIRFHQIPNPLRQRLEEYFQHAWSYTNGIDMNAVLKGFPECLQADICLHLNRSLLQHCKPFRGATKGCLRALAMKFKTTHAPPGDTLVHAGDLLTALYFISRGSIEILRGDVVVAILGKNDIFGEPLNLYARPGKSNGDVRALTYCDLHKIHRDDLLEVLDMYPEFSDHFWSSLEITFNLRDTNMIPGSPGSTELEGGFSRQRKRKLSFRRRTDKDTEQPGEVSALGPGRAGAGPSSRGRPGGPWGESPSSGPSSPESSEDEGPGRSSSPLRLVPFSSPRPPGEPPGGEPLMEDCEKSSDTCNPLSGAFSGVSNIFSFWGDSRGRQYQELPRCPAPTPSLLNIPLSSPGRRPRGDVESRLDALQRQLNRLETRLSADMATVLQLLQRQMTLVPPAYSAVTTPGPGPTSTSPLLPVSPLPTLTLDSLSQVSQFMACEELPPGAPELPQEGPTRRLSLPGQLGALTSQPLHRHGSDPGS

| SMILES | Activity (Plasmodium falciparum) | further results |
| --- | --- | --- |
| FC(F)Oc1ccc(-c2nnc3cncc(OC[C@H]4C[C@@H]5C[C@@H]4[C@@H]4O[C@H]54)n23)cc1 | inactive | – |
| FC(F)Oc1ccc(-c2nnc3cncc(OCC45CC(C(F)F)(C4)C5)n23)cc1 | Active | solubility kinetic at 0.5 h [1]: 6.3 µg/mL (≈ 15.4 µM); half-life at 1 µM [2]: 190 min; half-life at 1 µM [3]: 66 min; logD [4]: 3.6 |
| c1ccc(CCOc2cncc3nnc(C4CCNC4)n23)cc1 (stereo unspecified) | inactive | – |
| c1ccc(CCOc2cncc3nnc(C4CCNCC4)n23)cc1 | inactive | – |
| FC(F)Oc1ccc(-c2nnc3cncc(Oc4ccccc4)n23)cc1 | inactive | – |
| CC(C)(C)OC(=O)N1CCC(c2nnc3cncc(OCCc4ccccc4)n23)CC1 | inactive | – |
| CC(C)(C)OC(=O)N1CCN(CCOc2cncc3nnc(-c4ccc(OC(F)F)cc4)n23)CC1 | inactive | – |
| FC(F)Oc1ccc(-c2nnc3cncc(OC[C@H]4C[C@@H]5C[C@@H]4[C@H]4O[C@@H]54)n23)cc1 | inactive | – |
| FC(F)Oc1ccc(-c2nnc3cncc(OCCN4CCNCC4)n23)cc1 | inactive | – |
| FC(F)Oc1ccc(-c2nnc3cncc(OCCc4ccccc4)n23)cc1 | – | solubility kinetic at 0.5 h [1]: 6.3 µg/mL (≈ 16.5 µM); IC50 [5]: 7.41 µM; half-life at 1 µM [2]: 26 min; half-life at 1 µM [3]: 7 min; logD [4]: 3.7 |
| FC(F)Oc1ccc(-c2nnc3cncc(OCCN4CCCCC4)n23)cc1 | inactive | – |
| FC(F)Oc1ccc(-c2nnc3cncc(OCCC45C6C7C8C6C4C8C75)n23)cc1 (stereo unspecified) | Active | solubility kinetic at 0.5 h [1]: < 1.6 µg/mL; IC50 [5]: 4.26 µM; half-life at 1 µM [2]: 9 min; half-life at 1 µM [3]: 3 min; logD [4]: 4.3 |
| FC(F)Oc1ccc(-c2nnc3cncc(OCCN4CCCC4)n23)cc1 | inactive | – |
| c1ccc(CCOc2cncc3nnc(C4CCOCC4)n23)cc1 | inactive | – |
| CC(C)(C)OC(=O)N1CCC(c2nnc3cncc(OCCc4ccccc4)n23)C1 (stereo unspecified) | inactive | – |
| c1ccc(CCOc2cncc3nnc(C4CCOC4)n23)cc1 (stereo unspecified) | inactive | – |
| FC(F)Oc1ccc(-c2nnc3cncc(OCCN4CC5(COC5)C4)n23)cc1 | inactive | – |
| FC(F)Oc1ccc(-c2nnc3cncc(OCCC4COC4)n23)cc1 | inactive | – |
